XBP1 UPR activ – adaptive UPR (XBP1) activation; CHO-XBP1 luciferase reporter, IRE1-XBP1 UPR activation, luminescence; percent of tunicamycin response, DMSO as zero; activation, % at 20 µM; 330,000 tested, 0.33% active; AID 463104;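 active = versus positive control, 20 µM dose yields 30% or more activation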
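Test system: CHO-XBP1 luciferase reporter cells | Buffer or medium: Serum-containing F12 medium, 10% FBS | Schedule: 6 h compound exposure at 37 °C, 5% CO2 | Detection: Steady-Glo luciferase glow luminescence, 10 min after reagent addition | Read-out basis: Activation, % of tunicamycin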
p97 ATPase inh – inhibitors of human p97 ATPase; recombinant p97 ATPase, Kinase-Glo ATP luminescence, 3 h; inhibition, % at 8 µM; 220,000 tested, 0.42% active; AID 1481; in the data active = inhibition above about 15%
Target sequence (P55072 whole entry, looked up): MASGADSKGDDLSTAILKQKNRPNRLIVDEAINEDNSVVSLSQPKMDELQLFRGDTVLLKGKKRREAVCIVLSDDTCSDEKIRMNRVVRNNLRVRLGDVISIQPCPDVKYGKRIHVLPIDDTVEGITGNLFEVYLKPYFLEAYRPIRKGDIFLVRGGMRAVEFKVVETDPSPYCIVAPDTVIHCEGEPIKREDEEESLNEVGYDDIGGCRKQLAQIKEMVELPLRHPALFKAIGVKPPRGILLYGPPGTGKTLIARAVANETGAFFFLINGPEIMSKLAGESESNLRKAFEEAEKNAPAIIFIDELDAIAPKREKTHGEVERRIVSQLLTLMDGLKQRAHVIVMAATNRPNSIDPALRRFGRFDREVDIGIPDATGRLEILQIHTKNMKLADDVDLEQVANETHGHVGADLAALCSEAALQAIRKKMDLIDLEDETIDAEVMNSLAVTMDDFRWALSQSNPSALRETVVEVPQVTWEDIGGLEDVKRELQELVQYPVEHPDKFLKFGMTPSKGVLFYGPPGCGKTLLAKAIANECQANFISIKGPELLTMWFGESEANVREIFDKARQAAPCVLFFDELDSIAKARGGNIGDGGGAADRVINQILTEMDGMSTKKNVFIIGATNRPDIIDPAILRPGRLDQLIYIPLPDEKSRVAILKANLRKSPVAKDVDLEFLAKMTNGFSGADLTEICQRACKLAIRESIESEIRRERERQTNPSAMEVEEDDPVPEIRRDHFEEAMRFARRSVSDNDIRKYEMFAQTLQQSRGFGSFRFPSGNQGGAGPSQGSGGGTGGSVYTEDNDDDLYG
NS3 helicase inh – blocks Hepatitis C virus NS3 helicase unwinding; NS3 helicase DNA unwinding, Cy5 molecular beacon fluorescence; inhibition, % at 10.9 µM; 290,000 tested, 0.56% active; AID 1800;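 active = inhibition above the mean of all tested compounds plus 3 SD, set per campaign, cut at about 35% in these data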
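Test system: hepatitis C virus NS3 helicase domain fragment enzyme. Also added: annealed dual-labelled DNA beacon duplex, ATP-started. Timing: 60 min unwinding reaction at 25 °C after ATP addition. Technique: Cy5 fluorescence. Measure: % inhibition of unwinding.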
CHOP inhibitor – blocks CHOP induction under ER stress. inhibition, % at 10 µM. AID 2732. 220,000 tested, 3.8% active. CHO-K1 CHOP-promoter luciferase, tunicamycin-induced, 15-18 h;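 active = compounds that reduced the stress-induced luciferase reporter signal by more than about 70% of percent inhibition, limit read from the data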
PfM18AAP inh – PfM18AAP enzyme inhibition; recombinant PfM18AAP, H-Glu-NHMec fluorogenic cleavage; inhibition, % at 7.35 µM; 290,000 tested, 1.2% active; AID 1822;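 active = inhibition above the campaign mean inhibition over all tested compounds plus 3 SD, cut at about 28% in these data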
CHOP UPR activ – apoptotic UPR (CHOP) activation. CHO-CHOP luciferase reporter, luminescence; percent of tunicamycin response over DMSO baseline. activation, % at 10 µM. 330,000 tested, 0.34% active;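 active = at 10 µM dose, activation of 40% or more, normalized to positive control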
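System: CHO-CHOP luciferase reporter cell line; amount: 500 cells/well; buffer or medium: F12 medium containing 10% fetal bovine serum; incubation: 6 h compound exposure at 37 °C after overnight seeding; measured by: luciferase luminescence after 10 min with Steady-Glo reagent; evaluation: % reporter activation, DMSO baseline versus tunicamycin full activation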
Each line names hits and unclear results; the compound was inactive in the other large screens. Rows were chosen to be rich in hits. Some 4.5% of all compounds tested hit in one or more screens of this group.

COc1ccccc1N=Cc1c(C)c(C#N)c2[nH]c3ccccc3n2c1=O	CHOP inhibitor 84.3
O=[N+]([O-])c1ccc(N2CCOCC2)cc1SCc1ccco1	PfM18AAP inh 31
CCS(=O)(=O)N1Cc2ccccc2CC1C(=O)OCC(=O)Nc1ccc(SC(F)F)cc1 (configuration not stated)	CHOP inhibitor 93
CC(C)c1ccc(/C=C(/C#N)c2nnc(NC(=O)c3ccccc3)s2)cc1	none
Cc1nn(C)cc1-c1csc(N)n1	none
N#Cc1ccsc1NC(=O)CN1CCN(S(=O)(=O)c2ccc3ccccc3c2)CC1	CHOP inhibitor 78
COc1cccc(NC(=O)c2ccccc2Oc2ccccc2)c1	none (no result: p97 ATPase inh, CHOP inhibitor)
Cc1ccc(CSC(Nc2ccc(F)cc2)=C(C#N)C#N)cc1	CHOP inhibitor 76
FC(F)(F)c1cccc(Cc2noc(CN3CCCCC3c3ccccn3)n2)c1 (configuration not stated)	CHOP inhibitor 73.6
CN(Cc1ccc(OC(F)F)cc1)C(=O)c1ccc2c(=O)n3c(nc2c1)CCC3	none (no result: p97 ATPase inh, NS3 helicase inh, CHOP inhibitor, PfM18AAP inh)
Cc1csc2nc(NC(=O)c3ccccc3)sc(=O)c12	none
CC(/C=C/C=C/c1ccccc1)=N/NC(=O)c1ccc2c(c1)OCCO2	none
Cc1cc(=O)[nH]c(NN=C2CCC(C(C)(C)C)CC2)n1 (configuration not stated)	CHOP inhibitor 82.1
CC1=CC(C)C2COC(c3ccc[n+](C)c3)C1C2C (configuration not stated)	none
N#CCCN(C(=O)COC(=O)COc1ccccc1Cc1ccccc1)c1ccccc1	none (no result: p97 ATPase inh, NS3 helicase inh, CHOP inhibitor, PfM18AAP inh)
CCOc1ccc(-c2nnc(N3CCCCC3)c3ccccc23)cc1	CHOP inhibitor 79.2
O=C(CSc1nnc(-c2cccnc2)n1Cc1ccco1)N1CCc2ccccc21	none
C=C(C)C1CC=C(C)/C(=N/NC(=O)COc2ccc(Cl)cc2)C1 (configuration not stated)	CHOP inhibitor 86
Cc1ccc2c(c1)N(CCC(=O)NCc1cccs1)C(=O)C(C)O2 (configuration not stated)	CHOP inhibitor 74
CC(C)CCSc1nc2c(c(=O)[nH]c(=O)n2C)n1CCc1ccccc1	CHOP inhibitor 88
O=C(CN1C(=O)NC(c2ccccc2)(c2ccccc2)C1=O)NCc1ccc(F)cc1	none (no result: p97 ATPase inh, NS3 helicase inh, CHOP inhibitor, PfM18AAP inh)
Oc1ccc(/C=N/Nc2nc(-c3cccnc3)nc3ccccc23)c(O)c1	PfM18AAP inh 30
CCOc1ccc(OCC(=O)Nc2ccc(OC)cc2[N+](=O)[O-])cc1	none
O=C1Nc2ccc(Cl)cc2[C@@](C#CC2CC2)(C(F)(F)F)O1	CHOP inhibitor 102
Cc1ccc(S(C)(=O)=O)cc1C(=O)N1CC(C(N)=O)Oc2ccccc21 (configuration not stated)	none (no result: p97 ATPase inh, CHOP inhibitor)
Cc1cc(C)n2nc(SCc3cccc(F)c3)nc2n1	none (no result: p97 ATPase inh, CHOP inhibitor)
CC(C)c1ccc(CNC(=O)C(=O)Nc2nccs2)cc1	none
O=C(NC(c1ccccc1)C(Cl)Cl)c1ccccc1 (configuration not stated)	none
CC(C)=NNc1cc([N+](=O)[O-])cc2c1C(=O)N(C)S2=O (configuration not stated)	PfM18AAP inh 30
Cc1ccc(-c2nnn(CC(=O)N(c3cccc(F)c3)C(C(=O)NC(C)(C)C)c3ccco3)n2)o1 (configuration not stated)	CHOP inhibitor 94.9
CCS/C(N)=N/N=C/c1cc(C)ccc1O	PfM18AAP inh 31
CC(=O)c1ccccc1OCC(O)CN1CCN(C(c2ccccc2)c2ccccc2)CC1 (configuration not stated)	CHOP inhibitor 75
COc1ccc(NS(=O)(=O)c2cccc(C(=O)OCC(=O)N3CCN(c4ccc(OC)cc4)CC3)c2)cc1	none (no result: p97 ATPase inh, NS3 helicase inh, CHOP inhibitor, PfM18AAP inh)
OC(CNc1ccccc1)COc1ccc(OCC(O)CNc2ccccc2)cc1 (configuration not stated)	none
Cc1cccc(C)c1NC(=O)COc1ccc2c(C)c(Cc3ccccc3)c(=O)oc2c1C	CHOP inhibitor 95.8
CCOC(=O)c1[nH]c(Cc2[nH]c(C(=O)OCC)c(C)c2CCC(=O)OC)c(CCC(=O)OC)c1C	CHOP inhibitor 85
c1coc(C2Nc3cccc4cccc(c34)N2)c1	none
O=C(c1ccco1)n1nc(-c2ccccc2)nc1NCc1ccco1	CHOP inhibitor 80.7
O=C(c1cccnc1)n1nc(NCc2ccccc2)nc1NCc1ccccc1	PfM18AAP inh 28.2
Cc1ccc(C2C(C#N)=C(N)Oc3cc(N)ccc32)cc1 (configuration not stated)	none (no result: p97 ATPase inh, CHOP inhibitor)
O=c1oc2cc(Br)ccc2n1CSC1=NCCS1	CHOP inhibitor 71
CCOC(=O)C1(Cc2ccc(OC)cc2)CCN(C(=O)c2cc(C)nn2C)CC1	none (no result: p97 ATPase inh, CHOP inhibitor)
Cc1ccc(NC2CCCN(C(=O)CCN3CCOCC3)C2)cc1C (configuration not stated)	none (no result: p97 ATPase inh, CHOP inhibitor)
CCN1CCN(Cc2ccc(NC(=O)c3cc(NC(=O)c4cc(-c5ccc(OC)cc5)n[nH]4)cc(OC)c3)cc2C(F)(F)F)CC1	CHOP inhibitor 87 (no result: p97 ATPase inh, NS3 helicase inh, PfM18AAP inh)
O=C(CN(Cc1ccc(F)cc1)C(=O)c1ccco1)NCc1ccc(F)cc1	none
O=C(/C=C/c1cccnc1)/C=C/c1cccnc1	CHOP inhibitor 97.4 (no result: XBP1 UPR activ, CHOP UPR activ)
O=C(OCc1nnc(-c2ccccc2)o1)c1cccc(-n2cnnn2)c1	none (no result: p97 ATPase inh, NS3 helicase inh, CHOP inhibitor, PfM18AAP inh)
COc1ccc(NS(=O)(=O)c2csc(C(=O)N3CCCC3)c2)c(OC)c1	none (no result: p97 ATPase inh, CHOP inhibitor)
Cc1cccc2sc(NC(=O)CN(C)S(=O)(=O)c3ccc(Br)s3)nc12	CHOP inhibitor 85
CN1CCN(/C=N/c2c(C#N)cnn2C)CC1	none
Cn1c(=O)c2ccccc2n(Cc2ccccc2Cl)c1=O	none (no result: p97 ATPase inh, CHOP inhibitor)
CC(C)(C)c1ccc(C2C(C#N)=C(N)Oc3n[nH]c(-c4cccnc4)c32)cc1 (configuration not stated)	CHOP inhibitor 76
CCOC(=O)c1cc(CC)sc1NC(=O)c1cc(OC)c(OC)c(OC)c1	CHOP inhibitor 90
CC(C)COP(=O)(OCC(C)C)C(Nc1ccccc1)c1ccc2c(c1)OCO2 (configuration not stated)	CHOP inhibitor 75.8
CNC(=O)C(=O)Nc1cc2c3c(c1)CCN3C(=O)CC2	none (no result: p97 ATPase inh, CHOP inhibitor)
NC(N)=N/N=C/c1ccc(OCc2ccccc2)c(OCc2ccccc2)c1	CHOP UPR activ 62.6 (no result: p97 ATPase inh, CHOP inhibitor)
CCOC(=O)c1cc(CC)sc1NC(=O)Cc1ccsc1	CHOP inhibitor 75

Bioassay records: PubChem, several laboratories
